Source: paper PMC11261800 (Heliyon, 2024)

Test system: HFF-1 cells
Test: SA-β-gal activity in D-gal-induced premature aging of HFF-1 cells
Type: cell-based, human
Details: 500 μg/mL
How it was run: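 HFF-1 fibroblasts were seeded at 2 × 10^4 cells/well and cultured for 24 h. Growth medium was replaced for 72 h with test sample solution containing D-gal at 20 mg/mL final. SA-β-gal activity was detected by X-gal staining, and blue positive cells were viewed by microscopy and counted against the D-gal-injured and blank control groups.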

**Q.** `N[C@@H](CCC(=O)N[C@@H](CS)C(=O)NCC(=O)O)C(=O)O` [GSH] was tested. Which “decrease of SA-β-gal positive staining rate compared with the D-gal group” value did it give?
**A.** 50.61%
